For test [1], the target named is 5-hydroxytryptamine receptor 6 (Homo sapiens, UniProt P50406). Kind of test: Binding affinity towards 5-hydroxytryptamine 6 receptor using [3H]- LSD as radioligand. The procedure, abridged: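 Membranes from HEK293 cells expressing recombinant human 5-HT6 receptor. Displacement of [3H]LSD binding measured; IC50 derived.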
The nature of test [2]: Apparent dissociation constant was determined. The essentials: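 Human 5-HT6 receptor expressed in HEK293 cells with coexpressed Gα15, read out as 5-HT-stimulated Ca2+ mobilization. 5-HT EC50 was measured without antagonist and with increasing antagonist concentrations. Dose ratio is EC50 with antagonist divided by EC50 for 5-HT alone. Schild plot of log(dose ratio − 1) vs −log[antagonist]. Triplicate points; experiment repeated at least twice.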

Test [3] has as its target Cytochrome P450 2C19 (Homo sapiens) (UniProt P33261). Nature of the test: Inhibition of recombinant human Cytochrome P450 2C19.
The target in another test is Cytochrome P450 2D6 (Homo sapiens, UniProt P10635). Nature of the test: Inhibition of recombinant human Cytochrome P450 2D6. Format: ADME. The procedure, abridged: (§1)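 Recombinant human CYP enzymes with fluorogenic substrates. CYP1A2: 3-cyano-7-ethoxycoumarin deethylation. CYP2C9: 7-methoxy-4-trifluoromethylcoumarin dealkylation. CYP2D6: 3-[2-(N,N-diethyl-N-methylamino)ethyl]-7-methoxy-4-methylcoumarin demethylation. CYP3A4: benzoylresorufin or 7-benzyloxy-4-trifluoromethylcoumarin dealkylation, tested separately. IC50 for metabolism inhibition reported as mean ± SEM (n = 7).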

Test [4] deals with T1, Cytochrome P450 3A4 (Homo sapiens, UniProt P08684). Nature of the test: Inhibition of recombinant human Cytochrome P450 3A4 with BzRes. Format: ADME. The essentials:
as §1

The next test addresses Cytochrome P450 2C9 (Homo sapiens, UniProt P11712). Kind of test: Inhibition of recombinant human Cytochrome P450 2C9. Format: ADME. The procedure, abridged: as §1
The target in test [5] is T1, Cytochrome P450 3A4. Kind of test: Inhibition of recombinant human Cytochrome P450 3A4 with BFC. Format: ADME. The procedure, abridged: as §1
The next test has as its target T2, Cytochrome P450 1A2 (Homo sapiens, UniProt P05177).
T2 sequence (P05177 whole entry): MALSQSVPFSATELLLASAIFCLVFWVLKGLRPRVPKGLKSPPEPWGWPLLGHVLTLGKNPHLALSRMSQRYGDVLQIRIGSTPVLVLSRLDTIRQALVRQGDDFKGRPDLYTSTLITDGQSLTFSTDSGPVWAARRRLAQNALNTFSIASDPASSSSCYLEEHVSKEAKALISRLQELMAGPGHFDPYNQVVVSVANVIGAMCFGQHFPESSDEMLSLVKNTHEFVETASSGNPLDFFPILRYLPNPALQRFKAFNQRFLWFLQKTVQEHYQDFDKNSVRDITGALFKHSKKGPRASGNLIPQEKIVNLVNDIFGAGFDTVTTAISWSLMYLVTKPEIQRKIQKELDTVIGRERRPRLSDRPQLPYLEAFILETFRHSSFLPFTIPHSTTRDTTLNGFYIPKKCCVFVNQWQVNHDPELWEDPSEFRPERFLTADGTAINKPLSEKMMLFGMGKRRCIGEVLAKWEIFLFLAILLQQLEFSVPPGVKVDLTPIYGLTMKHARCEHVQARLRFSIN
Nature of the test: Inhibition of recombinant human Cytochrome P450 1A2. Format: ADME. The essentials: as §1

Chain of 5-hydroxytryptamine receptor 6 (P50406 whole entry): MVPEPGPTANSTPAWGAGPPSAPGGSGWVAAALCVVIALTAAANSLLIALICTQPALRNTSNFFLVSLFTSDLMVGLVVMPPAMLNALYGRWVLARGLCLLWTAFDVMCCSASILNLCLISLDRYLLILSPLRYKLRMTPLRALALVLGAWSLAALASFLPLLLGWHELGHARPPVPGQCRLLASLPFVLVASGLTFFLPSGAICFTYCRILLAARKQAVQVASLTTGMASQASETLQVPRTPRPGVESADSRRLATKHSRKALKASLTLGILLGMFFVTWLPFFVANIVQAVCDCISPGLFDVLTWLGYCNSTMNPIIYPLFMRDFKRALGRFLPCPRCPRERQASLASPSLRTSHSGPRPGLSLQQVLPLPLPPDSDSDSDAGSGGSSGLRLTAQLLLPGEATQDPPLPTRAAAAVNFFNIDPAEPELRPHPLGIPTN
T1 sequence (P08684 whole entry): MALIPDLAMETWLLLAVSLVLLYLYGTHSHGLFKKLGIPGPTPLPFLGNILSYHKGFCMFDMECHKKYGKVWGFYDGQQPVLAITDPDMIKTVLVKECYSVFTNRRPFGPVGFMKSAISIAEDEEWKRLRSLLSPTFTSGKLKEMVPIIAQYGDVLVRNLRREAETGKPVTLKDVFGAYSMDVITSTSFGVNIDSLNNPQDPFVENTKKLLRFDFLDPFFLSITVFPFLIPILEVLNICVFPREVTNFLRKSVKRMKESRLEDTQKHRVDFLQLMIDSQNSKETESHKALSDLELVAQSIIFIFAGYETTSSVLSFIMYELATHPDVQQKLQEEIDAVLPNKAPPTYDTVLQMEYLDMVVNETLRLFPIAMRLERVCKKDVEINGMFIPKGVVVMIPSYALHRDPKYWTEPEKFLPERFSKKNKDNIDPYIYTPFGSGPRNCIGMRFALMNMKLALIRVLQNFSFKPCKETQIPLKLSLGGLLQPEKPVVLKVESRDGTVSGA
Chain of Cytochrome P450 2D6 (P10635 whole entry): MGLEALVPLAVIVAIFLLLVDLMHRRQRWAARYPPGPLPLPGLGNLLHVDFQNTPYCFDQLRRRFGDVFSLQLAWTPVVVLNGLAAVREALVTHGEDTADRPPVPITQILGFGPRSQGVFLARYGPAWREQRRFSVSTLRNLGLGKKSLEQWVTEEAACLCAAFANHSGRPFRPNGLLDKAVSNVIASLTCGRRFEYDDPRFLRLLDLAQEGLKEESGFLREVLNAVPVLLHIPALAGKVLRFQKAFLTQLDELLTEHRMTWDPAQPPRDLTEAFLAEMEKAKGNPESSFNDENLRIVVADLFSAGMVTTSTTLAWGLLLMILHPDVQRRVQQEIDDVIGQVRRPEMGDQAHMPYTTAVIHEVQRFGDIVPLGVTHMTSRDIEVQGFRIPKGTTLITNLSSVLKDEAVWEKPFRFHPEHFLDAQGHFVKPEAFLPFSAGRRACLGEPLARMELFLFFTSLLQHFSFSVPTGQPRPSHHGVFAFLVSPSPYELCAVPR
Chain of Cytochrome P450 2C19 (Homo sapiens) (P33261 whole entry, looked up): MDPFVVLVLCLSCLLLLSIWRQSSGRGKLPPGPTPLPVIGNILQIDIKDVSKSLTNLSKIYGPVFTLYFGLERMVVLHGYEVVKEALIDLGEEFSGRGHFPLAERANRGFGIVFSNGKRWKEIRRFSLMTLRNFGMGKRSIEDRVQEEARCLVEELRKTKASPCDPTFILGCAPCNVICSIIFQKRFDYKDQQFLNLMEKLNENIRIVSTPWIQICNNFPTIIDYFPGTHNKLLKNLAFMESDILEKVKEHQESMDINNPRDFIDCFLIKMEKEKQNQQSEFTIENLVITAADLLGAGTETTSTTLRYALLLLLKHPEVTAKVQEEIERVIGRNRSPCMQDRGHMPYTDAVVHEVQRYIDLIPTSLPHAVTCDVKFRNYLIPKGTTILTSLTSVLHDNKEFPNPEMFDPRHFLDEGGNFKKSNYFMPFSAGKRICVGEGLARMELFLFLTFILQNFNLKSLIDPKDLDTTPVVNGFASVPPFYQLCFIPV
Chain of Cytochrome P450 2C9 (P11712 whole entry): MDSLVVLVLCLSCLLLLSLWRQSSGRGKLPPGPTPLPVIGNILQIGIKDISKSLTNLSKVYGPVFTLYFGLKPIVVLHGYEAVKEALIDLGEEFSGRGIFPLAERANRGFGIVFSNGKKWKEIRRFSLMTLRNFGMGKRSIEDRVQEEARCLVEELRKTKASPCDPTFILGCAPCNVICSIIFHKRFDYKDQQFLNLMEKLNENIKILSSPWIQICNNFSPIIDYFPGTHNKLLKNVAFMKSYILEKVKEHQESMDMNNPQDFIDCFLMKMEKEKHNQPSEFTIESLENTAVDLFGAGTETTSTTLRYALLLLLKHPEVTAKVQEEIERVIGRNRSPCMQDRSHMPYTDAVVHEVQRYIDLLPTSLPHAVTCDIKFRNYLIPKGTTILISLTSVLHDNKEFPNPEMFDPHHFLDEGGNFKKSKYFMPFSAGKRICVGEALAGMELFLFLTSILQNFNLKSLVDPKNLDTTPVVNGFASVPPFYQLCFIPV

Consider `CCc1ccn2c(=N)c(S(=O)(=O)c3ccccc3)c(SC)nc2c1`, for which the IC50 (as a rule, the concentration needed to halve the response being measured) in test [1] turned out to be 70.1 nM.

Molecule `N#C/C(=C\Nc1ccccn1)S(=O)(=O)c1ccccc1` came in with an IC50 in test [1] of 524 nM.

Molecule `CSc1nc2c(Br)cc(C)cn2c(=N)c1S(=O)(=O)c1ccccc1` showed an IC50 in test [1] of 269 nM.

`CSc1nc2c3ccccc3ccn2c(=N)c1S(=O)(=O)c1ccccc1`: in test [1], the half-maximal inhibitory concentration (IC50) is 68.9 nM.

For `CSc1nc2ccccn2c(=N)c1S(=O)(=O)c1ccccc1`, the Kd in test [2] came out at 4.7 nM. The IC50 is 860 nM in test [3]; over 40000 nM on Cytochrome P450 2D6; over 40000 nM at Cytochrome P450 3A4 [4]; 24200 nM at Cytochrome P450 2C9; over 40000 nM on Cytochrome P450 3A4 [5]; 4 nM in test [1]. Besides, the IC50 at Cytochrome P450 1A2 is over 40000 nM.

Consider `CCCS(=O)(=O)c1c(SC)nc2ccccn2c1=N`, for which, in test [1], the IC50 was 3580 nM.

`CSc1nc2ccc(F)cn2c(=N)c1S(=O)(=O)c1ccccc1`: in test [1], the IC50 stood at 87.6 nM.

`CSc1nc2ccccn2c(=N)c1S(=O)(=O)c1ccc2ccccc2c1` returned a concentration for half-maximal inhibition (IC50) in test [1] of 79.2 nM.

`CNc1cc(NS(=O)(=O)c2ccc(N)cc2)nc(NC)n1`: the IC50 in test [1] was 26.3 nM.

(Values after ChEMBL document CHEMBL1145753, “Identification of a potent and selective 5-HT(6) antagonist: one-step synthesis of (E)-3-(benzenesulfonyl)-2- (methylsulfanyl)pyrido[1,2-a]pyrimidin-4-ylidenamine from 2-(benzenesulfonyl)-3,3-bis(methylsulfanyl)acrylonitrile” (J Med Chem, 2003).)
